Published values from different studies.
Lines come from different studies, so protocols differ.
Target: Dual specificity protein kinase CLK1 (CLK1, Homo sapiens, UniProt P49759)
Technique: competition with immobilised ligand

Compound	test	setting	remaining binding [%]
Cc1c(C(=O)O)cc(-c2ccc(C3CCNCC3)cc2)c2ccc(-c3ccc(C(F)(F)F)cc3)cc12	binding	1 µM	100
O=C(c1ccc(Nc2ncc(Cl)c(-c3cc4ccccc4s3)n2)cc1)N1CCC(N2CCCC2)CC1	binding	1 µM	3
CNC(=O)[C@@H]1CC[C@@H](n2c(-c3ccc4cnccc4c3)nc3ccc(C(=O)NCc4cccc(C(N)=O)c4)cc32)C1	binding	1 µM	98
CS(=O)(=O)N1CCCC(NC(=O)[C@H](CCC2CCCCC2)NC(=O)c2ccc(CNc3ncnc4c3nnn4-c3ccccc3)cc2)C1 (some centres unmarked)	cell-free assay	0.1 µM	87
CNC(=O)c1ccccc1Nc1cc(Nc2ccc(N3CCOCC3)cc2OC)ncc1C(F)(F)F	binding	1 µM	< 10
Nc1ncc2c(n1)-c1c([nH]c3ccc(C#CC4CC4)cc13)CCCC2	binding	1 µM	100
COc1cc(-c2cn(C3CCc4ccccc4N(CC(F)(F)F)C3=O)nn2)ccc1-n1ccc(C)n1 (centres unmarked)	cell-free assay	1 µM	87
O=C(NCCCN1CCOCC1)c1ccc(Nc2ncc(Cl)c(-c3ccc(Cl)s3)n2)cc1	binding	1 µM	3.6
C[C@H](c1ccnc(Nc2nc3ccc(-c4cc(N(C)C)ncn4)cc3[nH]2)c1)N1CCN(C(=O)CC(F)(F)F)CC1	cell-free assay	0.1 µM	90
CCN1CCN(Cc2ccc(C(=O)Nc3ccc(C)c(Oc4ccc5c(c4)CC(=O)N5)c3)cc2C(F)(F)F)CC1	binding	1 µM	100
O=C(Nc1c[nH]nc1C(=O)NC1CCNCC1)c1cc(F)cc(F)c1	binding	1 µM	100
C[C@@H](c1ccc(-n2cnc3c(N)ncnc32)cc1)N1CCc2nn(C)c(Cc3ccccc3)c2C1=O	binding	0.1 µM	67
CN(CCCC(F)(F)F)c1nccc(-c2cnn3ncccc23)n1	binding	1 µM	43
Cc1cnc(Nc2ccc(C(=O)N3CCC(N4CCCC4)CC3)cc2)nc1-c1cc2ccccc2s1	binding	1 µM	8.3
